Reference: ChEMBL document CHEMBL1148968 (J Nat Prod, 2004)
The source made the active and inactive calls. The rule behind the calls is not given here.

What was measured:
[1] = tested on: T47D; test: Inhibition of hypoxia-induced secreted VEGF protein level in human T47D cells at 3 uM by ELISA; format: functional
In short: (§1)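 T47D cells seeded at 3.56×10^5/well in DMEM/F12 with 10% FBS and grown 24 h. Half the medium was replaced with serum-free medium containing compound. After a 30 min pretreatment, cells were held 16 h at 1% O2. VEGF in conditioned medium was measured by human VEGF ELISA and normalized to viable cell count (hemocytometer). Triplicate, mean ± SE, ANOVA/Fisher's PLSD.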

[2] = tested on: T47D; test: Inhibition of human T47D cell proliferation/viability up to 100 uM after 48 hrs by MTT assay; format: functional
In short: (§2)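 Cells grown in DMEM/F12 with 10% FBS and antibiotics, seeded at 3×10^4/well, incubated 24 h at 37 °C. Compound diluted in serum-free medium, tested at 10^-9 to 10^-4 M for 48 h under normoxia. MTT added to 0.25 mg/mL final for 4 h at 37 °C, then lysed in 0.04 N HCl/isopropanol, A570 read.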

[3] = tested on: T47D; test: Inhibition of hypoxia-induced secreted VEGF protein level in human T47D cells at 1 uM by ELISA; format: functional; in short: as §1
[4] = tested on: T47D; test: Blockade of HIF1alpha protein expression in hypoxia-induced human T47D cells at 1 uM under 30 mins in normoxic condition followed by 4 hrs in hypoxic condition; format: functional, cell-based
In short: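 T47D nuclear HIF-1α (and HIF-1β) measured by Western blot of nuclear extracts. Exponentially grown cells were pretreated 30 min under normoxia (95% air), then held 4 h at 1% O2.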

[5] = tested on: SK-BR-3; test: Inhibition of human SK-BR-3 cell proliferation/viability at 100 uM after 48 hrs by MTT assay; format: functional; conditions: SK-BR-3, 48 h; in short: as §2
[6] = Inhibition of african green monkey Vero cell proliferation/viability up to 100 uM after 48 hrs by MTT assay; format: cell-based; conditions: chlorocebus sabaeus, Vero cells; in short: as §2
[7] = target: T1, Hypoxia inducible factors; HIF-1-alpha, HIF-2-alpha (Homo sapiens, UniProt Q16665+Q99814); test: Inhibition of hypoxia-induced HIF1 activation in human T47D cells carrying […] reporter gene measured by luciferase activity at 1.78 uM; format: cell-based
In short: (§3)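 T47D cells were transiently transfected with the pTK-HRE3-luc reporter (erythropoietin HRE). They were pretreated with compound for 30 min, then held 16 h at 1% O2/5% CO2/94% N2. Luciferase activity was reported as % inhibition versus the induced control. One representative experiment, run in quadruplicate, mean ± SE.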

[8] = tested on: MDA-MB-231; test: Inhibition of human MDA-MB-231 cell proliferation/viability up to 100 uM after 48 hrs by MTT assay; format: functional; in short: as §2
[9] = tested on: T47D; test: Reduction of human T47D cell colony formation under hypoxic condition at 1 uM by clonogenic survival assay; format: functional
In short: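 T47D cells seeded at 400 cells per 100 mm dish and allowed to adhere 4 h. Half the medium was replaced with serum-free medium containing compound. After a 30 min pretreatment, cells were held 24 h at 1% O2 (normoxic comparison run in parallel). Medium was then refreshed and cells grown 2–3 weeks under normoxia. Colonies were methanol-fixed and stained with crystal violet, and those over 50 cells counted.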

[10] = tested on: MCF7; test: Inhibition of human MCF7 cell proliferation/viability up to 100 uM after 48 hrs by MTT assay; format: functional; in short: as §2
[11] = species on record: Mus musculus; test: Inhibition of C57B1/6 mouse liver mitochondrial activity in presence of succinate; format: functional
[12] = Inhibition of electron transport pathway in C57B1/6 mouse liver mitochondria; format: functional
[13] = target: T1, Hypoxia inducible factors; HIF-1-alpha, HIF-2-alpha; test: Inhibition of hypoxia-induced HIF1 activation in human T47D cells carrying […] reporter gene measured by luciferase activity; format: cell-based; in short: as §3

inhibition [7]: 88%
IC50 [12]: 0.8 µM
EC50 [13]: 0.4 µM
IC50 [13]: 0.4 µM
SMILES: CC1=C[C@@H](O)C(C(C)CC[C@@H]2[C@@H](C)[C@]3(C)CC[C@@]2(C)O3)CC1 (some centres undefined) [LAURENDITERPENOL]
inhibition at 3 µM [1]: 80%
inhibition (INH) [2]: <50%
inhibition at 1 µM [3]: 55%
Activity [4]: Active
inhibition at 100 µM [5]: 63%
inhibition at 48 h [6]: < 50%
inhibition (INH) [8]: <50%
inhibition at 1 µM [9]: 50%
inhibition (INH) [10]: <50%
Activity [11]: inactive
